High-throughput results (PubChem)
The list is not random: actives were taken first. Their share in the collection is about 0.72%.
mIAP activ: mouse IAP activation. muIAP, CDP-Star luminescence, 30 min; stronger effect = higher value; 1 = vehicle-only enzyme signal, 0 = enzyme-free wells. activation factor at 10 µM. 330,000 tested, 0.24% active;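 active = activation factor of at least 2 at 20 µM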
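Assay system: mouse IAP enzyme; Reagent: CDP-Star chemiluminescent phosphatase substrate; Compound: DMSO-dissolved test compounds; Incubation: 30 min, room temperature; Technique: luminescence from enzymatic CDP-Star hydrolysis; Controls: DMSO-only wells and no-enzyme negative control.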
bIAP activator: increases bovine intestinal alkaline phosphatase activity; purified bovine IAP, CDP-star luminescence, 30 min; stronger effect = higher value; fold of DMSO-control signal, blank-subtracted; activation factor at 20 µM; 200,000 tested, 0.17% active; AID 1016;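 active = activation factor of 2 or more at 20 µM, a signal rise over negative controls twice the positive control's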
bIAP inh: intestinal alkaline phosphatase (bovine) inhibition | purified bovine IAP, CDP-star luminescence, 30 min | inhibition, % at 20 µM | 190,000 tested, under 10 active;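 active = over 50% inhibition of intestinal alkaline phosphatase at 20 µM in the single-dose screen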
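Incubation: 30 min reaction at room temperature / Material: purified bovine intestinal alkaline phosphatase (IAP) enzyme / Input: enzyme at 1/65,000,000 dilution / Dosing: 20 µM single dose / Signal: CDP-star luminescence signal / Reagent: CDP-star chemiluminescent phosphatase substrate, 30 µM final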
hIAP inh: blocks human intestinal alkaline phosphatase | purified IAP, CDP-Star luminescence, 30 min | inhibition, % at 10 µM | 330,000 tested, 0.12% active | AID 2544;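 active = inhibition reaching a set limit with compound at 10 µM in the primary screen, cut at about 35% in these data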;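 also: plate controls were DMSO wells with enzyme for no effect and no-enzyme buffer wells for full effect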
Target sequence (P09923 whole entry, looked up): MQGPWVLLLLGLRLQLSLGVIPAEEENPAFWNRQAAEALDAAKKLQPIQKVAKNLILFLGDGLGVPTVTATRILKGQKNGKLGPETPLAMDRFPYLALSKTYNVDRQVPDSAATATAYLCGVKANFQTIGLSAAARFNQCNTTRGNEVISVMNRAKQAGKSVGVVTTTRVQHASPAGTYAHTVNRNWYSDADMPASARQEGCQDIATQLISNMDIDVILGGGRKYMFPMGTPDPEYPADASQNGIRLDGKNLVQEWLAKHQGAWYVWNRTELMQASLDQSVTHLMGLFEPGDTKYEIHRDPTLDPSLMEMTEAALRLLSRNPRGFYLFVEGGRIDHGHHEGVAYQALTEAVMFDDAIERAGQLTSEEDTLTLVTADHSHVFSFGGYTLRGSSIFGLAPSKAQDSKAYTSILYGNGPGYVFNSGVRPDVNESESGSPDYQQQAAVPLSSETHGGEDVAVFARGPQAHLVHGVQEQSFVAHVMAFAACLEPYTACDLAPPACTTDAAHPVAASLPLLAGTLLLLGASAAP
hIAP activ: human IAP activation. 330,000 tested, 0.16% active. P09923. purified human IAP, CDP-Star luminescence, 30 min; stronger effect = higher value; 1 = vehicle-only enzyme, 0 = enzyme-free background. activation factor at 10 µM. AID 2524;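 active = activation factor of the enzyme at least 2-fold when tested at 20 µM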
mIAP block: mouse IAP inhibition. purified mouse IAP, CDP-Star luminescence, 30 min. AID 2806. inhibition, % at 10 µM. 330,000 tested, 0.2% active;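 active = inhibition of at least 40% at 10 µM in the primary screen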;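 also: plate controls were DMSO with enzyme for no effect and no enzyme wells for full effect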
* hit, by the source's call; i = inactive; . = no result shown.

SMILES	mIAP activ	bIAP activator	bIAP inh	hIAP inh	hIAP activ	mIAP block
CCCC(=O)Nc1ccc(C(=O)N/N=C/c2ccc([N+](=O)[O-])o2)cc1	0.6	1.4	-38.5	-28.5	1.28	40.0*
O=C(Nc1ccc(Br)cc1)Nn1cnnc1	1.14	.	.	-10.8	1.11	-14.2
O=C1/C(=C/c2ccccc2Cl)SC(=S)N1CCCC(=O)N(CCO)c1ccccc1	0.764	.	.	-10.0	1.1	23.6
Cc1ccc(S(=O)(=O)Cc2cc(F)c([N+](=O)[O-])cc2[N+](=O)[O-])cc1	0.909	.	.	9.7	0.903	9.1
COc1cc(C(=O)Nc2nc3ccccc3[nH]2)ccc1OC(F)F	1	.	.	-20.3	1.2	-0.2
COc1cccc(NC(=O)Nc2ccc(Cc3ccncc3)cc2)c1	4.57*	1	4.3	-30.9	1.31	-357.2
COC(=O)c1cc(NC(=O)Nc2ccccc2)ccc1Cl	2.5*	0.6	44.1	-2.6	1.03	-150.3
Nc1ccc(S(=O)(=O)NNC(=O)C(=O)NNc2ccccn2)cc1	0.728	1.3	-30.0	-165.6	2.66*	27.2
N#C/C(=C\Nc1ccc(Cl)cc1)S(=O)(=O)c1ccccn1	0.954	.	.	-0.5	1	4.6
Cc1cccc(NS(=O)(=O)c2cnc[nH]2)c1	0.941	2*	-95.8	-23.0	1.23	5.9
COc1cc(C)c2c(c1C=O)Oc1c(c(C)c(O)c3c1C(O)OC3=O)OC2=O (stereo unspecified)	0.463	0.9	6.3	-62.2	1.62	53.7*
CC(C)(C)NC(=O)CCc1ncc(C(F)(F)F)cc1Cl	0.959	1	-4.5	7.4	0.926	4.1
Cc1nc2c3ccccc3nc(NNC(=O)CCC(=O)NC3CCCC3)n2n1	0.771	1.5	-50.6	6.4	0.936	22.9
CCC(C)C(NC(=O)C1CCC(C)CC1)C(=O)NCc1ccccn1 (stereo unspecified)	1.09	1	2.0	4.5	0.955	-9.2
O=c1ccc2c(-c3ccccc3)c3ccc(O)cc3oc-2c1	0.811	.	.	14.3	0.857	18.9
C[C@H](CO)N1C[C@H](C)[C@H](CN(C)S(=O)(=O)c2cn(C)cn2)Oc2ccc(NC(=O)Nc3ccc(C(F)(F)F)cc3)cc2CC1=O	2.69*	.	.	-8.3	1.08	-168.9
CN1Cc2cccc3c2C(Cc2ccccc2S3)C1 (stereo unspecified)	1.02	0.9	12.7	-0.1	1	-1.7
CCCC(=O)OCCNc1cc(SCc2ccco2)c2nonc2c1[N+](=O)[O-]	0.511	0.7	30.5	7.2	0.928	48.9*
COc1ccc(C(CC(=O)Nc2cc(OC)cc(OC)c2)n2cccc2)cc1 (stereo unspecified)	2.22*	0.9	10.3	-20.0	1.2	-122.3
CCOC(=O)c1cc(-c2ccccc2)nn1CC1CC(c2ccc(OC)cc2)=NO1 (stereo unspecified)	1.03	.	.	-14.8	1.15	-3.2
COc1ccc(CNC(=O)NCc2ccc(OC)c(OC)c2)cc1OC	0.952	1	-2.5	-3.7	1.04	4.8
Cn1c(/C=N/Nc2nc3ccccc3[nH]2)nc2ccccc21	0.582	0.9	14.3	-15.8	1.16	41.8*
Fc1ccc(NC(=S)NC2CC3CCCC(C2)N3Cc2cccs2)cc1 (stereo unspecified)	2.81*	1.4	-40.8	-7.5	1.07	-181.1
COc1cc(C(=O)OC2CC3CCC2(C)C3(C)C)ccc1OC(C)=O (stereo unspecified)	0.895	1.1	-7.9	11.5	0.885	10.5
Cc1ccc(-n2cc(CN(C)Cc3ncc[nH]3)c(-c3cccc(C)c3)n2)cc1	1.04	3.5*	-253.4	-42.6	1.43	-4.4
SMILES	mIAP activ	bIAP activator	bIAP inh	hIAP inh	hIAP activ	mIAP block
Cc1c(/C=N/NC(=O)CNc2ccccc2)c2ccccn2c1C(=O)c1ccc(Cl)cc1	0.823	10.4*	i	12.1	0.879	17.7
S=C(NCCc1ccccc1)NC1CCCCCC1	1.26	0.5	49.2	-0.6	1.01	-26.2
O=C(NCCN1CCN(Cc2ccccc2)CC1)Nc1cc(Cl)cc(Cl)c1	2.02*	.	.	-4.4	1.04	-101.5
CC(=O)Nc1ccc(C2=NN(c3ccccc3)C(c3ccccc3)C2)cc1 (stereo unspecified)	2.34*	.	.	-42.2	1.42	-133.6
CCOc1ccc(NS(=O)(=O)c2ccc(NS(=O)(=O)c3ccc(SC)cc3)cc2)cc1	0.894	0.9	14.1	0.5	0.995	10.6
CCCNC(=O)Cn1nc(C(F)(F)F)c2c1CCCC2	0.955	0.9	5.6	-0.4	1	4.5
COC(=O)c1ccc2c(c1)C(C)(C)C(/C=C/c1ccc(O)cc1)=[N+]2C	0.885	0.2	.	49.7*	0.503	11.5
COc1cccc(NCc2cc3c(C(C)(C)C)nn(-c4ccccc4)c3[nH]c2=O)c1	1.08	3.8*	-280.5	-3.1	1.03	-8.5
Cc1cc(OCC(=O)Nc2cccc(S(=O)(=O)N3CCCCC3)c2)ccc1Cl	3.07*	.	.	-0.5	1	-207.1
Cc1noc(C)c1S(=O)(=O)N(C)C[C@H]1Oc2ccc(NC(=O)NC3CCCCC3)cc2C(=O)N([C@H](C)CO)C[C@@H]1C	2.57*	.	.	2.2	0.978	-157.4
CC(=O)Nc1sc(N/N=C\c2ccccc2)nc1-c1cccs1	0.776	1	-2.7	-6.8	1.07	22.4
O=C(Cc1cccs1)NCCSc1c(-c2ccc(Cl)cc2)[nH]c2ccccc12	2.54*	1.1	-5.4	9.7	0.903	-153.5
O=C(NC(Nc1ccc(F)cc1)(C(F)(F)F)C(F)(F)F)c1cccnc1	1.05	2*	-96.3	-4.7	1.05	-4.8
Cc1cc(C(=O)N[C@H](c2ccccc2)[C@@]2(C)C[C@@H]2[C@@H](C)C(=O)Nc2ccc3ccccc3c2)n(C)n1	2.1*	0.9	7.2	-15.3	1.15	-109.5
S=c1[nH]nc(-c2ccco2)n1-c1ccccc1Cl	1.16	1	2.8	7.8	0.922	-16.2
Cc1ccc(NC(=O)Nc2cc(S(=O)(=O)N(C)C)ccc2C)cc1	2.77*	0.8	18.8	-10.2	1.1	-177.3
CCCCCCn1ccc(=N)cc1	1.01	0.9	10.8	-14.8	1.15	-1.2
Cc1c(CCOC(=O)C23CC4CC(CC(C)(C4)C2)C3)sc[n+]1CC(=O)c1ccccc1	0.574	0.7	28.8	15.7	0.843	42.6*
